# STAT3 inh-1: IL-6 driven STAT3 reporter inhibitors, primary screen, U3A cells, luciferase, luminescence, MLSCN library; IL-6 STAT3-luciferase reporter; host cell line lacks STAT1; inhibition, % at 5.5 µM; hit rate 0.89% among 190,000;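 active means inhibition above the mean inhibition across all screened compounds plus 3 SD, cut at about 44% in these data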;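 further: 0% = DMSO only wells and 100% = 100 µM nifuroxazide control wells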
# STAT3 act: IL-6 driven STAT3 reporter potentiators, primary screen, U3A cells, luciferase, luminescence, MLSCN library. hit rate 0.91% among 190,000. AID 871, 2007. IL-6 STAT3-luciferase reporter; 100% = signal with IL-6 EC80 alone. activation (% of control), % at 5.6 µM;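 active means activation above the screen-wide mean of compound activation plus 3 SD, cut at about 130% in these data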;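 further: 0% = background luminescence of wells with medium and substrate only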
#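 Material: STAT3-luciferase reporter U3A cells; Probe or stimulus: IL-6 (33 ng/mL); Incubation: compound pre-incubation 1 h before IL-6, then 6 h stimulation at 37 °C; Technique: luminescence from STAT3-driven luciferase reporter; Evaluation: % activation versus median of IL-6-stimulated wells; Controls: IL-6-only high control.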
# APP 5'UTR act: activators of APP 5'UTR luciferase reporter, primary screen, SH-SY5Y cells. activation, % at 2 µM. hit rate 1% among 190,000. SH-SY5Y APP 5'UTR luciferase reporter, luminescence; zero percent = DMSO vehicle wells;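 active means activation above a set limit, based on mean plus 3 SD of controls, cut at about 140% in these data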
# STAT1 act: STAT1 signaling activators, primary screen, cell-based, HTS, luciferase reporter. hit rate 2.6% among 200,000. activation (% of control), % at 5.5 µM. NIH 3T3 STAT1-luciferase reporter, IFN-gamma, luminescence; 100% = IFN-gamma alone, no compound;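 active means activation above the screen-wide mean activation plus 3 SD, cut at about 130% in these data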;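 further: raw ratio to IFN-gamma control signal so 100% means no change and 0% no light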
# NF-kB expr up: activators of NF-kB expression in neurons, primary screen, cell-based, HTS | human neuronal cells, NF-kB reporter expression; stronger effect = higher value | fold change at 12.5 µM | hit rate 1.6% among 190,000 | AID 1239, 2008; in the data active means fold change above about 3.3
# STAT1 inh: STAT1 signaling inhibitors, primary screen, cell-based, HTS, luciferase reporter; NIH 3T3 STAT1-luciferase reporter, IFN-gamma, luminescence; inhibition, % at 5.5 µM; hit rate 0.35% among 200,000; AID 920, 2007;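 active means inhibition above a set limit, the mean inhibition across all tested compounds plus 3 SD, cut at about 34% in these data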;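 further: 0% = IFN-gamma with DMSO and 100% = IFN-gamma with 300 µM nifuroxazide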
# STAT3 inh-2: STAT3 reporter inhibitors, retest of hits, confirmation, U3A cells, luciferase, luminescence; shares compounds with STAT3 inh-1; inhibition, % at 5.7 µM; hit rate 45% among 1,200; IL-6 STAT3 luciferase reporter; cell line lacks STAT1;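 active means inhibition above the hit cutoff computed for the primary STAT3 screen, cut at about 44% in these data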;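 further: 0% = IL-6 plus DMSO and 100% = IL-6 plus nifuroxazide control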
# NFkB inh 2: NF-kB reporter inhibitors in human cells, confirmation, counter-screen for STAT3 inhibitor project, cell-based, HEK293T, luciferase, TNF-alpha stimulus | shares compounds with STAT3 inh-1 | TNF-alpha induced | inhibition, % at 5.7 µM | hit rate 36% among 1,200;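 active means inhibition above the mean of solvent-only control wells plus 3 SD, cutoff set per campaign, cut at about 13% in these data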;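 further: 0% = TNF-alpha with DMSO and 100% = TNF-alpha with MG high control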
# STAT1 inh 2: STAT1 reporter inhibitors, IFN-gamma induced, confirmation, counter-screen for STAT3 inhibitor project, cell-based, NIH 3T3, luciferase luminescence; AID 1317, 2008; inhibition, % at 5.7 µM; NIH 3T3 STAT1-luciferase reporter; shares compounds with STAT3 inh-1; hit rate 27% among 1,200;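 active means inhibition above the mean plus 3 SD of solvent-only control wells, limit set per screening run, cut at about 16% in these data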;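 further: 0% = DMSO with IFN-gamma and 100% = nifuroxazide control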
# * marks the source's active call; other numbers are inactive results; . = no result given. Most compounds without a hit are left out; they make up all but 5.1% or so of the library.
SMILES,STAT3 inh-1,STAT3 act,APP 5'UTR act,STAT1 act,NF-kB expr up,STAT1 inh,STAT3 inh-2,NFkB inh 2,STAT1 inh 2
Cc1cc(-n2c(C)cc(C(=O)CN3C(=O)NC4(CCCCC4C)C3=O)c2C)no1 (stereo not given),7.8,99.8,-40.7,101.9,0.69,-2.0,.,.,.
CC(C)c1nnc(NC(=O)c2ccc3c(c2)OCO3)s1,78.9*,32.4,147.9*,79.4,4.77*,21.8,48.5*,4.2,-55.5
O=C(Nc1ccccn1)c1onc2c1CCCC2,69.4*,42.5,149.6*,102.6,1.08,-3.0,53.1*,16.5*,-11.6
O=C(N/N=C/c1c(O)ccc2ccccc12)c1[nH]ncc1Br,8.8,92.2,-71.9,108.5,1.15,-9.5,.,.,.
Cn1nc(CC(=O)Nc2ccc(N3CCN(C(=O)OC(C)(C)C)CC3)cc2)c2ccccc2c1=O,79.6*,37.0,-9.6,78.0,0.73,24.6,83.4*,32.5*,21.9*
Cc1ccc(-c2nc(-c3cccnc3)sc2CC(=O)Nc2ccc3nc(C)sc3c2)cc1,2.5,98.1,16.5,82.2,1.15,20.3,.,.,.
Cc1ccc(NC(=O)Nc2ccnc(-c3cccnc3)n2)cc1,66.2*,49.0,-82.7,82.2,0.96,19.0,70.2*,1.5,22.7*
COc1ccc(CSc2nc(C)cc(C)c2S(C)(=O)=O)cc1,1.0,99.7,5.8,94.7,1.36,6.3,.,.,.
CNC(=O)c1ccsc1NC(=O)c1sc2ccccc2c1Cl,-3.5,102.9,47.2,124.1,1.13,-26.6,.,.,.
Cc1ccc(C(=O)/C=C/Nc2ccc3c(c2)OCO3)cc1,56.3*,54.5,95.1,131.9*,5.95*,-28.1,1.5,-26.7,-142.2
CNC(=O)c1c(C)noc1C,2.0,101.2,5.3,100.7,1.25,-1.9,.,.,.
CCc1ccccc1NC(=O)c1cnc2n(c1=O)CCS2,13.4,93.2,5.2,111.9,1.59,-13.3,.,.,.
NC(=O)c1ccc(-c2ncc(-c3ccccc3)o2)cc1,54.1*,55.1,126.4,71.3,11.6*,31.6,2.3,20.4*,-44.4
CCN1CCN(C(=S)Nc2cc(S(=O)(=O)N(CC)CC)ccc2C)CC1,7.7,95.4,6.6,84.3,0.93,15.4,.,.,.
Cc1cc(-c2cn3ccccc3n2)c(C)n1-c1ccccc1,57.6*,55.2,175.9*,100.5,2.64,-0.3,20.6,-17.5,-82.9
Cc1csc(NC(=O)c2cc3c(s2)CCCC3)n1,86.1*,27.0,164.6*,77.9,2.43,24.1,54.8*,-1.4,-62.5
CCCCN1C(=O)C(O)=C(C(C)=O)C1c1ccccc1[N+](=O)[O-] (stereo not given),3.6,102.8,14.8,92.8,1.13,6.4,.,.,.
O=c1cc(-c2ccccc2)[nH]c2ccccc12,-22.3,124.0,-93.5,108.3,2.53,-9.1,.,.,.
Cc1ccc2cc(C#N)c(NCCNC(=O)C3CC3)nc2c1C,55.6*,57.8,-10.4,92.7,0.87,8.1,14.3,-4.3,-8.3
Cc1ccc(NC(=O)CN(C)C(=O)CCC(=O)c2cccs2)cc1,-0.6,100.1,17.6,100.1,1.34,-0.1,.,.,.
COc1ccc2c(=O)c(-c3nc(C)cs3)coc2c1,51.3*,58.6,96.5,119.6,5.89*,-16.2,4.1,-16.7,-103.2
Cn1c(-c2c(N)n(CCc3ccccc3)c3nc4ccccc4nc23)nc2ccccc21,-35.0,125.7,9.4,92.5,0.49,8.1,.,.,.
Cc1ccccc1OCCCCn1cnc2ccccc21,60.6*,49.9,22.0,92.5,1.06,9.2,52.0*,11.7,13.8
c1csc(-c2csc3ncnc(NCCCN4CCOCC4)c23)c1,46.3*,64.9,-12.6,86.4,0.92,14.8,31.0,8.2,15.4
Cc1nc(CN(C)C(=O)c2cc(COc3ccc4ncccc4c3)on2)cs1,71.3*,42.4,-5.0,73.8,0.9,26.8,62.4*,18.8*,23.7*
SMILES,STAT3 inh-1,STAT3 act,APP 5'UTR act,STAT1 act,NF-kB expr up,STAT1 inh,STAT3 inh-2,NFkB inh 2,STAT1 inh 2
Cn1c(=O)c(-c2ccccc2N)nc2ccccc21,-11.4,115.7,-3.5,95.5,1.12,4.9,.,.,.
COCCn1c(C)cc(C(=O)COC(=O)c2n[nH]c3ccccc23)c1C,83.4*,33.8,97.8,73.9,0.87,29.1,51.3*,23.4*,-19.6
Cc1ccc(SCc2cc(=O)[nH]c(Nc3nc(C)c4ccc(C)cc4n3)n2)cc1,0.6,98.7,2.6,94.2,0.9,6.5,.,.,.
O=C(NCCOc1ccccc1)c1ccc2c(c1)OCO2,76.3*,39.3,120.3,82.8,1.4,19.4,39.1,26.1*,-20.5
CCOc1ccc(/C=N/NC(=O)c2[nH]ncc2Br)c(O)c1,48.4*,61.0,24.0,115.8,4.4*,-18.9,18.5,-15.3,-76.6
O=C(Nc1ccc(Oc2ccccc2)cc1)c1cnc2n(c1=O)CCS2,77.6*,40.4,3.7,87.4,1.16,13.9,72.7*,11.2,13.5
O=C(Nc1ccc(N2CCN(C(=O)c3ccco3)CC2)c(Cl)c1)c1cc2ccccc2o1,47.8*,62.4,75.0,99.8,0.29,9.3,47.8*,10.8,3.9
O=C(NCCSc1c[nH]c2ccccc12)C1CC1,1.7,106.3,-12.1,100.7,1.23,-0.8,.,.,.
Oc1ccccc1N1CCN(CC(O)COCc2ccccc2Cl)CC1 (stereo not given),5.8,96.5,-7.3,85.0,1.19,15.1,.,.,.
O=C(Nc1ncn[nH]1)c1ccc(S(=O)(=O)N2CCOCC2)cc1,1.3,103.0,-1.5,107.9,0.9,-11.7,.,.,.
CC(=O)Nc1c(C(=O)N2CCOCC2)sc2nc3c(cc12)COC(C)(C)C3,-2.8,103.9,4.6,101.1,1.09,-1.1,.,.,.
CCOc1ccccc1OCC(=O)NNC(=O)Cn1cnc2c1c(=O)n(C)c(=O)n2C,8.1,98.8,-2.5,99.5,1.17,-0.9,.,.,.
CC[n+]1ccccc1/C=C/c1ccc(N(C)C)cc1,68.3*,43.5,1.6,70.0,0.71,30.9,60.3*,3.6,13.8
COc1ccc(CC(=O)Nc2cccc(S(=O)(=O)N3CCCCCC3)c2)cc1OC,74.2*,37.5,-15.9,95.4,0.79,5.2,74.6*,27.2*,19.2*
